From ChEMBL document CHEMBL1122233, “Antihypertensive 9-substituted 1-oxa-4,9-diazaspiro[5.5]undecan-3-ones” (J Med Chem, 1983)

How the values were obtained:
Rattus norvegicus [1] = experiment: (§1) Percentage fall in systolic blood pressure after 4 hours at 50 mg/kg given perorally; assay type: functional, Artery; conditions: route oral
How it was run: (§2)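 Male Okamoto-Aoki SHR, four per group, with a concurrent vehicle control group. Oral dosing in water (0.1 mL/10 g) on two consecutive mornings. After the day-2 dose, rats were restrained in a 30 °C chamber. Tail-cuff systolic pressure was taken at 1-4 h from four traces per rat. Result is % decrease versus control mean, by 1-tailed t test, p ≤ 0.05.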

Rattus norvegicus [2] = experiment: (§3) Percentage fall in systolic blood pressure after 3 hours at 12.5 mg/kg given perorally; assay type: functional, organism-based; design: dose 12.5 mg/kg; conditions: Artery; how it was run: as §2
Rattus norvegicus [3] = experiment: (§4) Percentage fall in systolic blood pressure after 2 hours at 50 mg/kg given perorally; assay type: functional, Artery; conditions: route oral; how it was run: as §2
Rattus norvegicus [4] = experiment: Percentage fall in systolic blood pressure after 1 hr at 12.5 mg/kg given perorally; assay type: functional, Artery; conditions: route oral; how it was run: as §2
Rattus norvegicus [5] = experiment: (§5) Percentage fall in systolic blood pressure after 2 hours at 12.5 mg/kg given perorally; assay type: functional, organism-based; design: dose 12.5 mg/kg; conditions: Artery; how it was run: as §2
Rattus norvegicus [6] = experiment: (§6) Percentage fall in systolic blood pressure after 4 hours at 12.5 mg/kg given perorally; assay type: functional, organism-based; design: dose 12.5 mg/kg; conditions: Artery; how it was run: as §2
Rattus norvegicus [7] = experiment: (§7) Percentage fall in systolic blood pressure after 3 hours at 50 mg/kg given perorally; assay type: functional, Artery; conditions: route oral; how it was run: as §2
Rattus norvegicus [8] = experiment: (§8) Percentage fall in systolic blood pressure after 1 hr at 50 mg/kg given perorally; assay type: functional, Artery; conditions: route oral; how it was run: as §2
Rattus norvegicus [9] = experiment: Percentage fall in systolic blood pressure after 1 hr at 25 mg/kg given perorally; assay type: functional, organism-based; design: dose 25 mg/kg; conditions: Artery
How it was run: (§9)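 Male Okamoto-Aoki spontaneously hypertensive rats, trained, in groups of four matched for mean systolic pressure; five treated groups and one vehicle control run concurrently. Oral dosing in water (solution or suspension, 0.1 mL/10 g) on two consecutive mornings. On day 2, rats were restrained at 30.0 ± 1.0 °C and tail-cuff systolic pressure recorded at 1–4 h; percent fall versus control, 1-tail t test, p ≤ 0.05.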

Rattus norvegicus [10] = experiment: Percentage fall in systolic blood pressure after 2 hr at 25 mg/kg given perorally; assay type: functional, Artery; conditions: route oral; how it was run: as §9
Rattus norvegicus [11] = experiment: Percentage fall in systolic blood pressure after 3 hr at 25 mg/kg given perorally; assay type: functional, organism-based; design: dose 25 mg/kg; conditions: Artery; how it was run: as §9
Rattus norvegicus [12] = experiment: Percentage fall in systolic blood pressure after 4 hr at 25 mg/kg given perorally; assay type: functional, Artery; conditions: route oral; how it was run: as §9
Rattus norvegicus [13] = experiment: as §1; assay type: functional, organism-based; design: dose 50 mg/kg; conditions: Artery; how it was run: as §2
Rattus norvegicus [14] = experiment: as §8; assay type: functional, organism-based; design: dose 50 mg/kg; conditions: Artery; how it was run: as §9
Rattus norvegicus [15] = experiment: as §7; assay type: functional, organism-based; design: dose 50 mg/kg; conditions: Artery; how it was run: as §2
Rattus norvegicus [16] = experiment: Percentage fall in systolic blood pressure after 2 hours at 50 mg/kg given perorally.; assay type: functional, Artery; conditions: route oral; how it was run: as §9
Rattus norvegicus [17] = experiment: as §4; assay type: functional, organism-based; design: dose 50 mg/kg; conditions: Artery; how it was run: as §9
Rattus norvegicus [18] = experiment: as §7; assay type: functional, organism-based; design: dose 50 mg/kg; conditions: Artery; how it was run: as §9; remark: listed apart in the source
Rattus norvegicus [19] = experiment: as §1; assay type: functional, organism-based; design: dose 50 mg/kg; conditions: Artery; how it was run: as §9; remark: listed apart in the source
[20] = target: T1, Adrenergic receptor alpha-2 (Rattus norvegicus, UniProt P22086+P19328+P22909); experiment: Affinity for alpha-2 adrenergic receptor of rat cerebral cortex was determined by ligand binding using [3H]yohimbine.; assay type: tissue-based
T1 sequence (P22086 whole entry): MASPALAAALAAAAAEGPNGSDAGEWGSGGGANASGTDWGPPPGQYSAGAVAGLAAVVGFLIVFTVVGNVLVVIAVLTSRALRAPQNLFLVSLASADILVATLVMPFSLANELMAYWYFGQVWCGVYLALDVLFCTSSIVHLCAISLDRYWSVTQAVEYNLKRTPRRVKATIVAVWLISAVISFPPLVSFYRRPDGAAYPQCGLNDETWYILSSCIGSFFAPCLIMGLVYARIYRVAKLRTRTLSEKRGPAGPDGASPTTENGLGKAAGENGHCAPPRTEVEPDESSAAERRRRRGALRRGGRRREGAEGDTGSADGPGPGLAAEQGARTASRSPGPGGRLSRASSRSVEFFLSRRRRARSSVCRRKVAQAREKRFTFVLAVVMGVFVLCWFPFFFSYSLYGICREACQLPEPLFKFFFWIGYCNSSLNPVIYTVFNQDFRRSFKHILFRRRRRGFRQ
T1 sequence (P19328 whole entry): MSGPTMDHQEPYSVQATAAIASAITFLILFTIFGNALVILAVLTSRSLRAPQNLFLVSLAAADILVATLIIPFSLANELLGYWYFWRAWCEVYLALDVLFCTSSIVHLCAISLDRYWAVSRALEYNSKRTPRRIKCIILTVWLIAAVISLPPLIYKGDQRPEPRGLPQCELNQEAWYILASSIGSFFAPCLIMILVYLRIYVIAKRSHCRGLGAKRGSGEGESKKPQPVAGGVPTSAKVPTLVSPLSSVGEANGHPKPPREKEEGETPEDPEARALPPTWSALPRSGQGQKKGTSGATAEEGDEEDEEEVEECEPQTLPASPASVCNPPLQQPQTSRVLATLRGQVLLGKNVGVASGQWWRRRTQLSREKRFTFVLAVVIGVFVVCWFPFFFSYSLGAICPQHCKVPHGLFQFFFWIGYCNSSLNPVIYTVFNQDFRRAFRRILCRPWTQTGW
T1 sequence (P22909 whole entry): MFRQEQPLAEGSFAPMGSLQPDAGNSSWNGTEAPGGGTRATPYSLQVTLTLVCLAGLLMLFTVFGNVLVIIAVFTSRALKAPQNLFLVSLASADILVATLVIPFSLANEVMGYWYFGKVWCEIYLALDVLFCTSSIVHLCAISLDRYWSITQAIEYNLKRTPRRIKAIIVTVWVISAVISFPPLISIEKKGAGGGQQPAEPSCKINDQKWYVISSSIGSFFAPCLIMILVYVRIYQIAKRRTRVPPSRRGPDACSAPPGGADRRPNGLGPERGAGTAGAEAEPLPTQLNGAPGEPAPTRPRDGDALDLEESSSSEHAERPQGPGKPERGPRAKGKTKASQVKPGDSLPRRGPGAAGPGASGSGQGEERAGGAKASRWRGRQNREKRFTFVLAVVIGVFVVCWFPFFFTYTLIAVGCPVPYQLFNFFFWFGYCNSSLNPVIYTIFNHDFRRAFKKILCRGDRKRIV
How it was run: (§10)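 Washed rat cerebral cortex membranes (homogenised in 50 mM Tris-HCl pH 7.8, pelleted at 48000g, washed 3 times) at 2.5 mg/mL protein. […] Ice-cold buffer stop, then filtration. Nonspecific binding defined with 200 μmol norepinephrine. KI from IC50 by Cheng-Prusoff, given as negative log.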

Rattus norvegicus [21] = experiment: as §5; assay type: functional, Artery; conditions: route oral; how it was run: as §2
Rattus norvegicus [22] = experiment: Percentage fall in systolic blood pressure after 3 hours at 6.25 mg/kg given perorally; assay type: functional, Artery; conditions: route oral; how it was run: as §2
Rattus norvegicus [23] = experiment: Percentage fall in systolic blood pressure after 1 hr at 6.25 mg/kg given perorally; assay type: functional, Artery; conditions: route oral; how it was run: as §2
[24] = target: T2, Adrenergic receptor alpha-1 (Rattus norvegicus, UniProt P15823+P23944+P43140); experiment: Affinity for alpha-1 adrenoceptor of rat cerebral cortex was determined by ligand binding using [3H]prazosin.; assay type: tissue-based; how it was run: as §10
T2 sequence (P15823 whole entry): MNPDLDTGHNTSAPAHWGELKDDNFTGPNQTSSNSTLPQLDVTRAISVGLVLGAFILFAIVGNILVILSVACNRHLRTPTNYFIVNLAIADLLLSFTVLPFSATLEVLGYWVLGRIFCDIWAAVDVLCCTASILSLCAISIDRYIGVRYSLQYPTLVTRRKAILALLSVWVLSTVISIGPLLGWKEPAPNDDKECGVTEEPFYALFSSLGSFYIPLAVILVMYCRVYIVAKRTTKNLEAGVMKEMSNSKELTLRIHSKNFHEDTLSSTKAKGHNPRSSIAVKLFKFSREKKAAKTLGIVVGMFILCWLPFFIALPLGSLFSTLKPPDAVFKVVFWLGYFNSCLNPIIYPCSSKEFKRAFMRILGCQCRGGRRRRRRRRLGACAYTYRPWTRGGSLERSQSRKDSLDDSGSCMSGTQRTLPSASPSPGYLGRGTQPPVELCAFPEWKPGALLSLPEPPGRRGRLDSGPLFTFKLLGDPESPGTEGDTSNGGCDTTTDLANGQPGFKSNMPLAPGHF
T2 sequence (P23944 whole entry): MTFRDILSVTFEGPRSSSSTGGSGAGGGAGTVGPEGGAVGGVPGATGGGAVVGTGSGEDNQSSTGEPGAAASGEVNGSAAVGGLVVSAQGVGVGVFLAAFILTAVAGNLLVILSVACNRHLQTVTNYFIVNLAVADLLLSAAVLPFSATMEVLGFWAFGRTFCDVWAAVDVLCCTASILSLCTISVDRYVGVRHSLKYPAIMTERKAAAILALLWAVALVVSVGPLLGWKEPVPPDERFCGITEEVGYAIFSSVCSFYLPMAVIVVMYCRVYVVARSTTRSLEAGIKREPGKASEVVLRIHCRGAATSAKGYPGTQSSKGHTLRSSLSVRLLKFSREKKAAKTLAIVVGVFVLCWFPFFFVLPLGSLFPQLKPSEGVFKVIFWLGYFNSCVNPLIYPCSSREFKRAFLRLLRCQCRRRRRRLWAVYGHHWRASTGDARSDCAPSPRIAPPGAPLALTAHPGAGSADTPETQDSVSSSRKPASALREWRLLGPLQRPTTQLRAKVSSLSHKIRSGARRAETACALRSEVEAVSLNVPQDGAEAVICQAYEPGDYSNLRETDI
T2 sequence (P43140 whole entry): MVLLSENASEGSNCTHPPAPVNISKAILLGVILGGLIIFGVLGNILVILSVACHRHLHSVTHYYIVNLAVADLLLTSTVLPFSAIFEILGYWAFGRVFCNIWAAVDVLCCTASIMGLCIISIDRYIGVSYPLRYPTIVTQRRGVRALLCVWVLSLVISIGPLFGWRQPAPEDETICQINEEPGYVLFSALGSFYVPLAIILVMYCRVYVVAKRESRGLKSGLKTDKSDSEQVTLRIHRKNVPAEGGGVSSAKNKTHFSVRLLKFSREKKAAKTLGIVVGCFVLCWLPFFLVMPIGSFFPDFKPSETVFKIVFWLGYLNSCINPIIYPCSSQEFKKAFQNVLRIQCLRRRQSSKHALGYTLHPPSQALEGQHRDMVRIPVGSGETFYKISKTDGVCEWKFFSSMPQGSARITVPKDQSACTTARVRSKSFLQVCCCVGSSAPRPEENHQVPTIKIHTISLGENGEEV

Rattus norvegicus [25] = experiment: as §6; assay type: functional, Artery; conditions: route oral; how it was run: as §2
Rattus norvegicus [26] = experiment: as §3; assay type: functional, Artery; conditions: route oral; how it was run: as §2
Rattus norvegicus [27] = experiment: Percentage fall in systolic blood pressure after 2 hours at 6.25 mg/kg given perorally; assay type: functional, Artery; conditions: route oral; how it was run: as §2
Rattus norvegicus [28] = experiment: Percentage fall in systolic blood pressure after 4 hours at 6.25 mg/kg given perorally; assay type: functional, Artery; conditions: route oral; how it was run: as §2

O=C1COC2(CCN(CCc3c[nH]c4ccccc34)CC2)CN1c1ccccc1
Decrease in SBP (Rattus norvegicus [1]): 40%
Decrease in SBP (Rattus norvegicus [2]): Not significant
Decrease in SBP (Rattus norvegicus [3]): 59%
Decrease in SBP (Rattus norvegicus [4]): 19%
Decrease in SBP (Rattus norvegicus [5]): Not significant
Decrease in SBP (Rattus norvegicus [6]): Not significant
Decrease in SBP (Rattus norvegicus [7]): 45%
Decrease in SBP (Rattus norvegicus [8]): 45%

O=C1COC2(CCN(CC(O)C3COc4ccccc4O3)CC2)CN1c1ccccc1 (centres undefined)
Decrease in SBP (Rattus norvegicus [9]): Not significant
Decrease in SBP (Rattus norvegicus [10]): 25%
Decrease in SBP (Rattus norvegicus [11]): Not significant
Decrease in SBP (Rattus norvegicus [12]): 16%

O=C1COC2(CCN(CC(O)COc3ccccc3)CC2)CN1 (centres undefined)
Decrease in SBP (Rattus norvegicus [13]): Not significant
Decrease in SBP (Rattus norvegicus [14]): Not significant
Decrease in SBP (Rattus norvegicus [15]): Not significant
Decrease in SBP (Rattus norvegicus [16]): 18%

O=C1COC2(CCN(CC(O)C3COc4ccccc4O3)CC2)C(c2ccccc2)N1 (centres undefined)
Decrease in SBP (Rattus norvegicus [17]): Not significant
Decrease in SBP (Rattus norvegicus [14]): Not significant
Decrease in SBP (Rattus norvegicus [18]): Not significant
Decrease in SBP (Rattus norvegicus [19]): Not significant

O=C1COC2(CCN(CCc3c[nH]c4ccccc34)CC2)CN1
-Log Ki [20]: 6.2
Decrease in SBP (Rattus norvegicus [21]): 41%
Decrease in SBP (Rattus norvegicus [1]): 41%
Decrease in SBP (Rattus norvegicus [22]): 20%
Decrease in SBP (Rattus norvegicus [23]): 28%
Decrease in SBP (Rattus norvegicus [3]): 48%
-Log Ki [24]: 7.41
Decrease in SBP (Rattus norvegicus [25]): 26%
Decrease in SBP (Rattus norvegicus [26]): 29%
Decrease in SBP (Rattus norvegicus [27]): 30%
Decrease in SBP (Rattus norvegicus [4]): 39%
Decrease in SBP (Rattus norvegicus [28]): 19%
Decrease in SBP (Rattus norvegicus [7]): 48%
Decrease in SBP (Rattus norvegicus [8]): 53%
